Test system: Spodoptera frugiperda
Assay: Antifeedant activity against larvae of Spodoptera frugiperda (fall armyworm) at 100 ppm measured every 30 min for 8 hr by binary choice assay relative to control
Type: functional
How it was run: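 Final-stadium larvae aged […], reared on wheatgerm diet, starved 2 h, then held singly in Petri dishes with control and treatment glass-fiber disks (2.1 cm). All disks carried 100 µL of 0.05 M sucrose. Treatment disks received compound in acetone and control disks acetone alone; disks were dried and weighed before and after. Ten larvae per compound. Feeding index = [(C − T)/(C + T)]%, mean ± SEM, Wilcoxon matched-pairs test.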

Row | SMILES | AFI [%]
1 | CC1(C)OC(=O)CC[C@]2(C)[C@H]3CC[C@@]4(C)[C@@H](c5ccoc5)OC(=O)[C@H]5O[C@]54[C@]3(C)C(=O)C[C@@H]12 [1,2-DIDEHYDRO-OBACUNONE] | 53
2 | CC(=O)O[C@H]1CC(=O)OC(C)(C)[C@@H]2C[C@@H](O)[C@]3(C)[C@H](CC[C@@]4(C)[C@@H](c5ccoc5)OC(=O)[C@H]5O[C@@]534)[C@@]12C [7-ALPHA-NOMILOL] | 46
3 | CC1(C)OC(=O)C=C[C@]2(C)[C@H]3CC[C@@]4(C)[C@@H](c5ccoc5)OC(=O)[C@H]5O[C@]54[C@]3(C)[C@H](O)C[C@@H]12 [7-ALPHA-OBACUNOL] | 53
4 | CC(=O)O[C@@H]1C[C@H]2C(C)(C)OC(=O)C=C[C@]2(C)[C@H]2CC[C@@]3(C)[C@@H](c4ccoc4)OC(=O)[C@H]4O[C@]43[C@@]21C [7-ALPHA-OBACUNYL ACETATE] | 24
5 | CC(=O)O[C@H]1CC(=O)OC(C)(C)[C@@H]2C[C@H](O)[C@]3(C)[C@H](CC[C@@]4(C)[C@@H](c5ccoc5)OC(=O)[C@H]5O[C@@]534)[C@@]12C [7-BETA-NOMILOL] | 35
6 | CC(=O)O[C@H]1CC(=O)OC(C)(C)[C@@H]2C[C@H](OC(C)=O)[C@]3(C)[C@H](CC[C@@]4(C)[C@@H](c5ccoc5)OC(=O)[C@H]5O[C@@]534)[C@@]12C [7-BETA-NOMILYL ACETATE] | 46
7 | CC1(C)OC(=O)C=C[C@]2(C)[C@H]3CC[C@@]4(C)[C@@H](c5ccoc5)OC(=O)[C@H]5O[C@]54[C@]3(C)[C@@H](O)C[C@@H]12 [7-BETA-OBACUNOL] | 35
8 | CC(=O)O[C@H]1C[C@H]2C(C)(C)OC(=O)C=C[C@]2(C)[C@H]2CC[C@@]3(C)[C@@H](c4ccoc4)OC(=O)[C@H]4O[C@]43[C@]12C [7-BETA-OBACUNYL ACETATE] | 26
9 | CC(=O)O[C@H]1C[C@H]2C(C)(C)O[C@H]3CC(=O)OC[C@]32[C@H]2CC[C@@]3(C)[C@@H](c4ccoc4)OC(=O)[C@H]4O[C@]43[C@]12C [EPI-LIMONYL ACETATE] | 26
10 | CC1(C)O[C@H]2CC(=O)OC[C@]23[C@H]2CC[C@@]4(C)[C@@H]([C@H]5CCOC5)OC(=O)[C@H]5O[C@]54[C@]2(C)C(=O)C[C@@H]13 [EPI-PERHYDROLIMONIN] | 45
11 | CC1(C)O[C@H]2CC(=O)OC[C@]23[C@H]2CC[C@@]4(C)[C@@H](c5ccoc5)OC(=O)[C@H]5O[C@]54[C@]2(C)[C@@H](O)C[C@@H]13 [EPILIMONOL] | 56
12 | CO/N=C1\C[C@H]2C(C)(C)O[C@H]3CC(=O)OC[C@]32[C@H]2CC[C@@]3(C)[C@@H](c4ccoc4)OC(=O)[C@H]4O[C@]43[C@]12C [LIMONIN-7-METHOXIME] | 76
13 | CC(=O)O/N=C1\C[C@H]2C(C)(C)O[C@H]3CC(=O)OC[C@]32[C@H]2CC[C@@]3(C)[C@@H](c4ccoc4)OC(=O)[C@H]4O[C@]43[C@]12C [LIMONIN-7-OXIME ACETATE] | 45
14 | CC1(C)O[C@H]2CC(=O)OC[C@]23[C@H]2CC[C@@]4(C)[C@@H](c5ccoc5)OC(=O)[C@H]5O[C@]54[C@]2(C)/C(=N/O)C[C@@H]13 [LIMONIN-7-OXIME] | 68
15 | CC1(C)O[C@H]2CC(=O)OC[C@]23[C@H]2CC[C@@]4(C)[C@H](c5ccoc5)OC(=O)[C@H]5O[C@]54[C@]2(C)C(=O)C[C@@H]13 [LIMONIN] | 87
16 | CC1(C)O[C@H]2CC(=O)OC[C@]23[C@H]2CC[C@@]4(C)[C@@H](c5ccoc5)OC(=O)[C@H]5O[C@]54[C@]2(C)[C@H](O)C[C@@H]13 [LIMONOL] | 68
17 | CC(=O)O[C@@H]1C[C@H]2C(C)(C)O[C@H]3CC(=O)OC[C@]32[C@H]2CC[C@@]3(C)[C@@H](c4ccoc4)OC(=O)[C@H]4O[C@]43[C@@]21C [LIMONYL ACETATE] | 45
18 | CO/N=C1\C[C@H]2C(C)(C)OC(=O)C[C@H](OC(C)=O)[C@]2(C)[C@H]2CC[C@@]3(C)[C@@H](c4ccoc4)OC(=O)[C@H]4O[C@]43[C@]12C [NOMILIN-7-METHOXIME] | 38
19 | CC(=O)O/N=C1\C[C@H]2C(C)(C)OC(=O)C[C@H](OC(C)=O)[C@]2(C)[C@H]2CC[C@@]3(C)[C@@H](c4ccoc4)OC(=O)[C@H]4O[C@]43[C@]12C [NOMILIN-7-OXIME ACETATE] | 41
20 | CC(=O)O[C@H]1CC(=O)OC(C)(C)[C@@H]2C/C(=N\O)[C@]3(C)[C@H](CC[C@@]4(C)[C@@H](c5ccoc5)OC(=O)[C@H]5O[C@]543)[C@@]12C [NOMILIN-7-OXIME] | 35
21 | CC(=O)O[C@H]1CC(=O)OC(C)(C)[C@@H]2CC(=O)[C@]3(C)[C@H](CC[C@@]4(C)[C@@H](c5ccoc5)OC(=O)[C@H]5O[C@]543)[C@@]12C [NOMILIN] | 56
22 | CO/N=C1\C[C@H]2C(C)(C)OC(=O)C=C[C@]2(C)[C@H]2CC[C@@]3(C)[C@@H](c4ccoc4)OC(=O)[C@H]4O[C@]43[C@]12C [OBACUNONE-7-METHOXIME] | 29
23 | CC(=O)O/N=C1\C[C@H]2C(C)(C)OC(=O)C=C[C@]2(C)[C@H]2CC[C@@]3(C)[C@@H](c4ccoc4)OC(=O)[C@H]4O[C@]43[C@]12C [OBACUNONE-7-OXIME ACETATE] | 21
24 | CC1(C)OC(=O)C=C[C@]2(C)[C@H]3CC[C@@]4(C)[C@@H](c5ccoc5)OC(=O)[C@H]5O[C@]54[C@]3(C)/C(=N/O)C[C@@H]12 [OBACUNONE-7-OXIME] | 25
25 | CC1(C)OC(=O)C=C[C@]2(C)[C@H]3CC[C@@]4(C)[C@H](c5ccoc5)OC(=O)[C@H]5O[C@]54[C@]3(C)C(=O)C[C@@H]12 [OBACUNONE] | 68
26 | CC1(C)O[C@H]2CC(=O)OC[C@]23[C@H]2CC[C@@]4(C)[C@@H]([C@@H]5CCOC5)OC(=O)[C@H]5O[C@]54[C@]2(C)C(=O)C[C@@H]13 [PERHYDROLIMONIN] | 29
